For experiment [1], the target named is Indoleamine 2,3-dioxygenase 1 (Homo sapiens) (UniProt P14902). The experiment is described as follows: Inhibition of recombinant human IDO1 expressed in Escherichia coli BL21(DE3) preincubated for 40 mins followed by Trp addition and measured after 60 mins by LC-MS analysis. The settings on record: time 100.0 min.
The target is the same in experiment [2]. As to the kind of experiment: Inhibition of IDO1 in human BXPC-3 cells assessed as reduction in IFNgamma induced kynurenine level at 10 uM incubated for 48 hrs by LC-MS analysis. Type of experiment: cell-based. A digest of the protocol: (§1)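 BxPC-3 cells were seeded at 20,000/well in phenol-red-free medium. After 24 h, 50 ng/mL IFN-γ and 380 μM Trp were added together with compound for 48 h. Supernatant was acidified with trichloroacetic acid (7% final), kept 15 min at room temperature and centrifuged. Kyn and Trp were quantified by HPLC-MS/MS.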

The target is the same in experiment [3]. As to the kind of experiment: Inhibition of IDO1 in human BXPC-3 cells assessed as increase in Trp level at 10 uM incubated for 48 hrs in presence of IFNgamma by LC-MS analysis. Type of experiment: cell-based. In outline:
as §1

Experiment [4] has the same target. As to the kind of experiment: Inhibition of IDO1 in human BXPC-3 cells assessed as reduction in IFNgamma induced Trp level at 5 mM pretreated with IFNgamma for 24 hrs followed by compound addition for 30 mins prior to Trp addition and measured after 30 mins by HPLC-MS/MS analysis. Type of experiment: cell-based. The settings on record: time 25.0 hrs. In outline: (§2)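 BxPC-3 cells were kept in Trp-free RPMI for 48 h, then given 50 ng/mL IFN-γ with starvation continued another 24 h. Medium was replaced by Trp-free medium containing compound for 30 min. 50 μM Trp was then added for 30 min. Supernatant Trp was measured by HPLC-MS/MS after 7% trichloroacetic acid precipitation; mean ± SD, n = 3.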

The target in experiment [5] is T1, Bifunctional epoxide hydrolase 2 (Homo sapiens) (UniProt P34913).
T1 sequence (whole entry): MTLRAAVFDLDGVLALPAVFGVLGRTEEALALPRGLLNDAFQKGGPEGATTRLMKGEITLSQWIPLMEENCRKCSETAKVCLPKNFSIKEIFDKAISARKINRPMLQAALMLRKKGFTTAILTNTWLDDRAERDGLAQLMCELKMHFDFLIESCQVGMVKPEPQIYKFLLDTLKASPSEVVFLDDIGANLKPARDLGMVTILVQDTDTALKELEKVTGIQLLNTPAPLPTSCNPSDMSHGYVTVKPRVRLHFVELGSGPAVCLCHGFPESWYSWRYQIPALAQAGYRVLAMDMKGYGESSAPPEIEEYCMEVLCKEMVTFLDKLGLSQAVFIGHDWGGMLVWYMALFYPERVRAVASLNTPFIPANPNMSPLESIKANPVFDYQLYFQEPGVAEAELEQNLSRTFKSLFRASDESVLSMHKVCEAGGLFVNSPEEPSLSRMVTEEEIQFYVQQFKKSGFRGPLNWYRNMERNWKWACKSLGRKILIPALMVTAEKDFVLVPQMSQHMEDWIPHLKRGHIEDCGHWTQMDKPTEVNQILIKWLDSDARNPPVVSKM
Particulars: HAP1, dose 500.0 nM.

For experiment [6], the target named is Indoleamine 2,3-dioxygenase 1 (Homo sapiens) (UniProt P14902). The experiment is described as follows: Inhibition of IDO1 in human HeLa cells assessed as reduction in IFNgamma induced IDO1 mRNA expression level incubated for 24 hrs by qPCR analysis. In kind it is cell-based. In outline: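 HeLa cells were plated at 250,000/well and grown 24 h, then treated with 50 ng/mL IFN-γ plus compound for 24 h. Total RNA was extracted with on-column DNase digestion, and cDNA was made from 800 ng RNA. IDO1 mRNA was quantified by qPCR; mean ± SD, n = 3.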
On the technique in general: Real-time PCR tracks product formation cycle by cycle.

Experiment [7] has the same target. As to the kind of experiment: Inhibition of IDO1 in HEK293T cells assessed as reduction in IFNgamma induced IDO1 protein expression incubated for 48 hrs. In kind it is cell-based.
For experiment [8] the target is unchanged. As to the kind of experiment: Inhibition of IDO1 in human BXPC-3 cells assessed as reduction in IFNgamma induced Trp level at 5 uM pretreated with IFNgamma for 24 hrs followed by compound addition for 30 mins prior to Trp addition and measured after 30 mins by HPLC-MS/MS analysis. Type of experiment: cell-based. The settings on record: time 25.0 hrs. In outline:
as §2

For experiment [9] the target is unchanged. The experiment is described as follows: Inhibition of IDO1 in human HeLa cells assessed as reduction in IFNgamma induced IDO1 protein expression level incubated for 24 hrs by immunoblotting analysis. Type of experiment: cell-based. In outline: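 HeLa cells were plated at 250,000/well and grown 24 h, then exposed to 50 ng/mL IFN-γ and compound for 24 h. Cells were lysed in Laemmli buffer and 20–100 μg protein was resolved on 10% gels. Blots were probed with anti-IDO1 (1:5,000) and IRDye secondaries. IDO1 was normalized to vinculin; mean ± SD, n = 4.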

The structures appear in SMILES notation. The source made the active and inactive calls. No cut-off for these calls is given here.

Chain of Indoleamine 2,3-dioxygenase 1 (Homo sapiens) (P14902 whole entry, looked up): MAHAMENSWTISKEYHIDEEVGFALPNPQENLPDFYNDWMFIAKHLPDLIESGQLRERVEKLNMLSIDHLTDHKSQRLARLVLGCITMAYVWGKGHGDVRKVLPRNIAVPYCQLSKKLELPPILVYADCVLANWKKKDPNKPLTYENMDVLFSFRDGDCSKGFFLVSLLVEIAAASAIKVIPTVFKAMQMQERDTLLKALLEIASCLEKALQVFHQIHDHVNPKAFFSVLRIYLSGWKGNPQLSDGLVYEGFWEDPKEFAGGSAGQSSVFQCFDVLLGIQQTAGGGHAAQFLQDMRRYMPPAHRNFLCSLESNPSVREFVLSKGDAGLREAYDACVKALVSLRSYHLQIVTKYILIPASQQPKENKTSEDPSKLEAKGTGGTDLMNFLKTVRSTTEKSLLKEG

As to `O=C(c1cn(CCOc2ccc3c(c2)OCO3)c2ccc(Br)cc12)C(F)(F)F`, the inhibition result in experiment [1] is “inactive”. Besides, the inhibition result in experiment [2] was “Active”. Moreover, the inhibition result in experiment [3] is “Dose-Dependent Effect”.
For `CC(C)C[C@H](N)C(=O)O`, the inhibition result in experiment [4] was “Active”.
In the case of `NS(=O)(=O)NCCNc1nonc1/C(=N/O)Nc1ccc(F)c(Br)c1`, the inhibition result in [5] was “Active”.
Take `O=C(Cn1cc(C(=O)C(F)(F)F)c2cc(Br)ccc21)NC1CCCCCC1`: the inhibition result in experiment [1], in [6], in experiment [7], in experiment [8] and in [9] was “inactive” in each case.

The record behind these values is ChEMBL document CHEMBL5385937.
